EBV gp42 inh = EBV gp42 inhibition; Q1HVG2; Fluorescence polarization binding assay, mP read-out; inhibition, % (tested at 21.74 µM); hit rate 0.42% among 220,000; in the data active = inhibition above about 50%
Target sequence (Q1HVG2 whole entry, looked up): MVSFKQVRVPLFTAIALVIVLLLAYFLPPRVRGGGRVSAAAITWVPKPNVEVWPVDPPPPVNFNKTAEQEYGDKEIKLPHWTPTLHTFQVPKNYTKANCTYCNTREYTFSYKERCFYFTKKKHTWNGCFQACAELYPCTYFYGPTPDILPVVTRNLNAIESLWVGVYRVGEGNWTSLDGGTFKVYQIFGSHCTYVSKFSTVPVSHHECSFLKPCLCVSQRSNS
BCLXL inh = Bcl-xL (human) inhibition; Q07817; GST-Bcl-xL / FITC-Bim BH3 peptide fluorescence polarization; inhibition, % at 10.9 µM; hit rate 0.7% among 320,000; AID 2129;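 active = inhibition above the mean of all tested compounds plus 3 SD, cutoff set per campaign, cut at about 30% in these data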;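 note: 0% = DMSO wells and 100% = unlabeled Bim-BH3 peptide competitor; inhibitors lower millipolarization by displacing the labeled peptide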
Target sequence (Q07817 whole entry, looked up): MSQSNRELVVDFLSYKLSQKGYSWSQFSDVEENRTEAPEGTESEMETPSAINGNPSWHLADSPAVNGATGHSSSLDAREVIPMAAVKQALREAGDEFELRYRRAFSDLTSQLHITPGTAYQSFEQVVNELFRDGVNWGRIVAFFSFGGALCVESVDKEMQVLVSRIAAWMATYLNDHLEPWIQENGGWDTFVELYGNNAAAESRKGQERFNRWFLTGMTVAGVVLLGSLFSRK
GLD-1 RNA inh = GLD-1-TGE RNA interaction inhibition (C. elegans); Q17339; purified GLD-1 + fluorescein TGE RNA, fluorescence polarization; inhibition, % at 5.96 µM; hit rate 0.44% among 320,000; AID 2280;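 active = percent inhibition above a per-plate cutoff, the plate mean of test compounds plus 3 SD, cut at about 30% in these data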;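 note: 0% = DMSO wells with GLD-1 and probe and 100% = wells lacking GLD-1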
IMP-1 inhibitor = inhibitors of Pseudomonas aeruginosa IMP-1 metallo-beta-lactamase; AID 1556; hit rate 0.45% among 290,000; inhibition, % at 5.6 µM; purified IMP-1, nitrocefin hydrolysis, epi-absorbance fluorescence;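 active = inhibition above the mean plus 3 SD of all compounds in the same screening run, cut at about 4.5% in these data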;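 note: 0% = IMP-1 with DMSO and 100% = DMSO wells lacking enzyme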
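System: purified recombinant IMP-1 beta-lactamase. Medium: Zinc- and detergent-supplemented HEPES buffer, pH 7.1. Compound: one 5.6 µM dose […]. Schedule: 15 min preincubation plus 25 min reaction at 25 °C. Technique: Epi-absorbance fluorescence, 480 nm excitation, 530 nm emission.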
MEX-5 binding = C. elegans MEX-5 TCR-2 RNA binding activity | Q9XUB2 | activity score (negative = inhibition of binding), % at 10 µM | hit rate 0.38% among 300,000 | MEX-5/FITC-TCR2 RNA binding, fluorescence polarization; hits give low values;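 active = inhibition past about -25% in most replicates, and total fluorescence under double the plate's negative control median, limit read from the data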;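 note: 0% = DMSO and -100% = 5 µM competing unlabeled TCR2 RNA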
VIM-2 inh = inhibitors of Pseudomonas aeruginosa VIM-2 metallo-beta-lactamase; AID 1527; inhibition, % at 5.6 µM; purified VIM-2, nitrocefin hydrolysis, epi-absorbance fluorescence; hit rate 0.89% among 290,000;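 active = inhibition above the mean of all tested compounds plus 3 SD, cutoff set per screening run, cut at about 7.5% in these data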;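 note: red hydrolysis product quenches plate fluorescence so inhibitors raise well fluorescence; 0% = enzyme with DMSO and 100% = DMSO without enzyme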
Starred values were filed as active, the others as inactive; ? = inconclusive; . = not tested or not shown. A selection: hits, their analogues and other compounds. The true share with any hit is near 2.2%.

SMILES	EBV gp42 inh	BCLXL inh	GLD-1 RNA inh	IMP-1 inhibitor	MEX-5 binding	VIM-2 inh
Cc1c(Cl)cccc1NC(=O)Cn1c(CCC(=O)O)ccc1-c1ccccc1	.	13	19	-1	-1	-1
O=C(O)c1cccc2cc(-c3ccccc3)oc(=O)c12	.	3	1	4.8*	2	5
O=C(N/N=C1/C(=O)c2cccc3cccc1c23)c1ccc(Cl)cc1	67*	57*	5	0	1	-5
O=[N+]([O-])c1cc(N=Nc2ccc3ccccc3c2)ccc1O	.	1	1	-8	3	-2
CCOC(=O)c1c(C)[nH]c(C)c1C(=O)CSc1nc2ccccc2n1CCOC	6	-5	2	-4	2	-1
COC(=O)C1=C(C)NC(=O)/C1=C\N(C)C	12	91*	68*	-3	-7	-4
C/C(O)=c1/c(=O)nc2cccc3c2=c1c1ccccc1c3=O	.	.	.	4	-5	10*
CCOC(=O)C1CCN(C2=NC(=O)/C(=C/c3ccc(Cl)cc3)S2)CC1	.	6	-4	4.9*	1	1
O=C(Nc1nnc(-c2ccc(F)cc2)o1)c1ccc(S(=O)(=O)N2CCOCC2)cc1	.	3	0	-2	2	-3
N#CC1=C(N)Oc2n[nH]c(-c3cccs3)c2C1c1ccccc1C(=O)O (stereo not drawn)	5	4	9	-2	-1	4
COC(=O)CSc1nc2ccccc2c(=O)n1C	-14	3	4	-3	-1	-2
O=C(c1cccs1)N1CCN(C23CC4CC(CC(C4)C2)C3)CC1	.	4	7	-2	1	-1
Cn1c(C(=O)N2CCN(C3CCCCC3)CC2)cc2c(=O)n(C)c3ccccc3c21	-19	.	.	-2	.	3
O=C1CCCN1CC(O)CS(=O)(=O)Cc1ccc(Cl)cc1 (stereo not drawn)	.	0	0	.	2	.
COc1ccccc1N(CC(=O)NCCN1CCOCC1)S(=O)(=O)c1ccccc1	.	2	-1	-1	-1	-1
CCOC(=O)CC1=C(C(=O)OCC)C(c2cccnc2)C(C#N)=C(N)O1 (stereo not drawn)	-9	10	7	1	-4	1
Cc1ccc(S(=O)(=O)Nc2c(C(=O)O)[nH]c3ccccc23)c(C)c1	.	-2	-3	-1	-8	0
COc1ccc(N2CCN(CCS(=O)(=O)c3cc(Cl)ccc3Cl)CC2)cc1	.	3	6	.	.	.
Nc1ccc(-c2c3ccccc3nc3ccccc23)cc1	.	.	.	-1	-2	9.6*
c1ccc(-c2cn3nc(-c4ccccc4)c(-c4ccccc4)nc3n2)cc1	128*	15	4	-2	-27*	-2
CC(C)(C)c1csc(NC(=O)Cc2ccc(S(=O)(=O)N3CCOCC3)s2)n1	.	33*	22	.	-4	.
CC(C)OC(=O)/C(=C\C=C\c1ccccc1)NC(=O)c1ccccc1	4	5	0	-2	-2	1
CCOC(=O)C1CCN(C2=NC(=O)/C(=C/c3ccc(OC)c(OC)c3)S2)CC1	.	2	-12	-3	2	-2
O=C(CN1Cc2ccccc2C1=O)Nc1ccc2c(c1)OCCO2	.	2	6	0	0	-2
Cc1ccccc1NC(=O)C1c2cccc[n+]2CC(=O)N1c1c(C)cccc1C (stereo not drawn)	-42	4	12	14*	-6	-1
SMILES	EBV gp42 inh	BCLXL inh	GLD-1 RNA inh	IMP-1 inhibitor	MEX-5 binding	VIM-2 inh
CC(NC(=O)c1ccco1)C(=O)OCc1cccc(C(F)(F)F)c1 (stereo not drawn)	.	.	-1	.	.	.
CC1(C)CC(=O)C(C=Nc2ccc(C(=O)c3ccccc3)cc2N=CC2=C(O)CC(C)(C)CC2=O)=C(O)C1	2	67*	104*	-1	-5	-2
O=C1NC(=Nc2ccc(Cl)cc2)/C(=C/c2ccco2)S1	62*	59*	5	-2	-5	0
CCc1cc(=O)oc2cc(OCC(=O)NCCCn3ccnc3)ccc12	.	7	7	-2	2	11*
Cc1ccc(C=Nc2cccnc2N)cc1	4	60*	80*	4.8*	-8	1
CCn1c2ccc(F)cc2c2nc3ccccc3nc21	9	7	10	-1	-2	1
CCCCn1c(O)c(/C=C2\C=Nc3ccccc32)c(=O)[nH]c1=O	.	-11	-18	-3	-31*	2
CC1C2C(c3ccccc3)N(C)C(=O)N(C)C2N(C)C(=O)N1C (stereo not drawn)	39	55*	29	0	-12	3
Cc1ccc(NCC(=O)N/N=C/c2ccc(C(=O)O)cc2)cc1	-10	4	-2	-3	-61*	-3
OCc1nnc2c3ccccc3c(-c3ccccc3)nn12	-4	6	1	2	0	11*
COc1ccc(S(=O)(=O)Nc2cccnc2)c(C)c1C	.	5	0	4.6*	-1	-1
C=CCNC(=O)c1cccc2c1C(=O)c1ccc(N3CCCC3)cc1S2(=O)=O	.	.	43*	.	.	.
Cn1c(=O)c(/C=C/c2ccc(F)cc2)nc2ccccc21	-19	.	.	-4	.	-6
CC(C)CCn1c(O)c(N=Nc2ccccn2)c2ccccc21	4	0	-7	-4	-13	-3
Cc1cc(C)cc(OCC(=O)NNC(=S)NC(=O)C2CC2)c1	.	4	-3	-3	-2	-3
CCOC(=O)c1c(C)[nH]c(C)c1C(=O)CSc1nc2ccccc2n1CC	122*	-1	0	-3	2	0
Cc1cc(C=C2C(=O)c3ccccc3C2=O)c(C)n1C	39	51*	26	0	-3	0
CCNc1ccc(Br)cc(C(=O)/C=C/c2ccc(Cl)cc2)c1=O	12	-24	4	4.5*	-4	1
COCCN(CCOC)Cc1c(O)ccc2c1O/C(=C\c1ccco1)C2=O	.	106*	72*	1	?	-1
O=C1SC(c2ccccc2)=C/C1=C\N1CCCCC1	-9	2	-3	4.8*	1	2
COc1ccc(/C=N/NC(=O)CN(C)S(=O)(=O)c2ccc(NC(C)=O)cc2)cc1	0	7	-4	31*	2	-2
Cc1ccc(NC(=S)c2ccc3ccccc3n2)c(C)c1	.	4	3	-5	-38*	-12
CC(=O)Oc1ccc(-c2ccc(C(=O)OCC(=O)N(C)CC(=O)Nc3ccccc3Cl)cc2)cc1	.	-3	1	-2	-3	-2
Cc1cccc(-n2c(C)cc(C=C3C(=O)c4ccccc4C3=O)c2C)c1	32	-15	-16	-3	-31*	-9
COc1ccc(Cl)cc1C(=O)NNC(=O)CCNS(=O)(=O)c1ccccc1	.	.	-3	.	.	.
